In paper PMC10791108 (Journal of Enzyme Inhibition and Medicinal Chemistry, 2024):
Where two headings read alike, the source gives them in different places.

Experiments:
human Topo IIβ [1] = molecular target: T1, human Topo IIβ (Homo sapiens, UniProt Q02880); test: pBR322 DNA relaxation assay; assay type: biochemical; details: gel
Summary of the method: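 Supercoiled pBR322 (250 ng) with test compound in reaction buffer. Started by adding diluted human Topo IIβ, incubated 30 min at 37 °C, quenched with loading buffer. Topoisomers separated on 1% agarose in 1× TBE (20 V, 18 h) and visualised by ethidium bromide staining. ETP and ICRF-187 were included as references.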

A549 [2] = test: MTT drug sensitivity assay; assay type: cell-based; details: Homo sapiens, A549, 72 h, read-out: In vitro growth inhibitory activity (IC50 ± SD) A549
Summary of the method: (§1)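 ATCC lines were grown at 37 °C, 5% CO2 with 10% FBS and 2 mM L-glutamine (A549, MCF-7: RPMI-1640; HCT-116, U-2 OS: McCoy's 5A; U-87 MG: MEM; HEK293: DMEM). Test compound 0–50 µM for 72 h, then MTT 0.4 mg/ml in PBS, 3 h, 37 °C. Formazan dissolved in DMSO, absorbance 540 nm. IC50 relative to 1% v/v DMSO-treated cells; three independent runs.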

A549 [3] = test: Caspase-3/7 activation; assay type: cell-based, human; details: 24 h, equitoxic concentrations
Topo IIα [4] = molecular target: T2, Topo IIα (Homo sapiens, UniProt P11388); test: pBR322 DNA relaxation assay; assay type: biochemical; details: for Inhibition of Topo IIα-mediated pBR322 relaxation: gel
U-87 MG = test: MTT drug sensitivity assay; assay type: cell-based; details: Homo sapiens, 72 h, read-out: In vitro growth inhibitory activity (IC50 ± SD) U-87 MG
Summary of the method: as §1

HCT-116 [5] = test: TUNEL DNA fragmentation analysis; assay type: cell-based, human; details: 24 and 48 h; more pronounced than on A549
MCF-7 [6] = test: MTT drug sensitivity assay; assay type: cell-based; details: Homo sapiens, MCF7, 72 h, read-out: In vitro growth inhibitory activity (IC50 ± SD) MCF-7
Summary of the method: as §1

HCT-116 [7] = test: Clonogenic assay; assay type: cell-based, human; details: 24 h treatment, eight days culture, vs DMSO
Summary of the method: (§2)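 A549 or HCT-116 cells were seeded at 400 cells/well and exposed to a range of test compound concentrations for 24 h. After washing, cells were grown for eight days, then fixed in methanol and stained with 0.5% crystal violet. Colonies were counted and viability calculated relative to control. Mean ± SD of three independent experiments.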

HEK293 = test: MTT drug sensitivity assay; assay type: cell-based; details: Homo sapiens, HEK293, 72 h, read-out: In vitro growth inhibitory activity (IC50 ± SD) HEK293
Summary of the method: as §1

human Topo IIβ [8] = molecular target: T1, human Topo IIβ; test: kDNA decatenation assay; assay type: biochemical; details: gel
Summary of the method: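 Decatenation: 250 ng kDNA was mixed with test compound in reaction buffer. The reaction was started with diluted human Topo IIβ and run for 30 min at 37 °C, then stopped with loading buffer. Products were resolved on a 1% agarose gel in 1× TBE at 20 V for 18 h and stained with ethidium bromide. ETP and ICRF-187 were references.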

U-2 OS = test: MTT drug sensitivity assay; assay type: cell-based; details: Homo sapiens, U2OS, 72 h, read-out: In vitro growth inhibitory activity (IC50 ± SD) U-2 OS
Summary of the method: as §1

A549 [9] = test: Annexin V-FITC/7-AAD apoptosis assay; assay type: cell-based, human; details: Annexin V/7-AAD
A549 [10] = test: Clonogenic assay; assay type: cell-based, human; details: 24 h treatment, eight days culture, vs DMSO
Summary of the method: as §2

Topo IIα [11] = molecular target: T2, Topo IIα; test: kDNA decatenation assay; assay type: biochemical; details: gel
Summary of the method: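 Commercial kit protocol: 250 ng kDNA with test compound in reaction buffer; started by adding diluted human Topo IIα; 30 min at 37 °C; stopped with loading buffer. Products resolved on 1% agarose in 1xTBE, 20 V for 18 h, EtBr-stained, destained in water, imaged. Catenated versus decatenated kDNA judged by migration.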

Topo IIα [12] = molecular target: T2, Topo IIα; test: DNA cleavage assay; assay type: biochemical; details: for Stabilisation of Topo IIα/DNA cleavage complex (linear pBR322 plasmid): gel, ETP 100 µM
Summary of the method: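 Reaction mix as for the human Topo IIα relaxation assay (plasmid DNA, test compound, reaction buffer), but with fivefold more enzyme. Reaction started by adding human Topo IIα, then 10 min at 37 °C. Products separated by agarose gel electrophoresis in 1× TBE containing EtBr (1 µg/ml), and linear plasmid scored on the gel.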

HCT-116 [13] = test: MTT drug sensitivity assay; assay type: cell-based; details: Homo sapiens, HCT-116, 72 h, read-out: In vitro growth inhibitory activity (IC50 ± SD) HCT-116
Summary of the method: as §1

[14] = tested on: all investigated cell lines, including HEK293; test: MTT drug sensitivity assay, statement over all cell lines; assay type: cell-based; details: Homo sapiens, HEK293, 72 h, read-out: IC50 for all investigated cell lines
Summary of the method: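 Cells were exposed to test compound at 0–50 µM for 72 h. Lines: A549 and MCF-7 (RPMI-1640), HCT-116 and U-2 OS (McCoy's 5A), U-87 MG (MEM), HEK293 (DMEM); all with 10% FBS, 37 °C, 5% CO2. MTT (0.4 mg/ml in PBS) for 3 h at 37 °C; formazan dissolved in DMSO; A540. ETP and m-AMSA as references; independent triplicate.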

HCT-116 [15] = test: Annexin V-FITC/7-AAD apoptosis assay; assay type: cell-based, human; details: for Necrosis activation HCT-116: statistically significant, **p < 0.001
HCT-116 [16] = test: Cell cycle analysis; assay type: cell-based, human; details: equitoxic concentrations, 24 and 48 h
MCF-7 [17] = test: Cell cycle analysis; assay type: cell-based, human; details: 48 h exposure, equitoxic concentration, p < 0.00001
A549 [18] = test: BrdU incorporation assay; assay type: cell-based, human; details: equitoxic (IC50) concentration, 24 or 48 h
HCT-116 [19] = test: BrdU incorporation assay; assay type: cell-based, human; details: equitoxic (IC50) concentration, 24 or 48 h
A549 [20] = details: reference, 50 µM added 15 min before end of incubation
HCT-116 [21] = details: reference, 50 µM added 15 min before end of incubation
A549 [22] = details: read-out: IC50 cytotoxic activity A549; 72 h ref 51; cited from earlier work
MCF-7 [23] = details: read-out: IC50 cytotoxic activity MCF-7; 72 h ref 51; cited from earlier work
[24] = concentration series up to highest concentration tested

T2 sequence (P11388 whole entry): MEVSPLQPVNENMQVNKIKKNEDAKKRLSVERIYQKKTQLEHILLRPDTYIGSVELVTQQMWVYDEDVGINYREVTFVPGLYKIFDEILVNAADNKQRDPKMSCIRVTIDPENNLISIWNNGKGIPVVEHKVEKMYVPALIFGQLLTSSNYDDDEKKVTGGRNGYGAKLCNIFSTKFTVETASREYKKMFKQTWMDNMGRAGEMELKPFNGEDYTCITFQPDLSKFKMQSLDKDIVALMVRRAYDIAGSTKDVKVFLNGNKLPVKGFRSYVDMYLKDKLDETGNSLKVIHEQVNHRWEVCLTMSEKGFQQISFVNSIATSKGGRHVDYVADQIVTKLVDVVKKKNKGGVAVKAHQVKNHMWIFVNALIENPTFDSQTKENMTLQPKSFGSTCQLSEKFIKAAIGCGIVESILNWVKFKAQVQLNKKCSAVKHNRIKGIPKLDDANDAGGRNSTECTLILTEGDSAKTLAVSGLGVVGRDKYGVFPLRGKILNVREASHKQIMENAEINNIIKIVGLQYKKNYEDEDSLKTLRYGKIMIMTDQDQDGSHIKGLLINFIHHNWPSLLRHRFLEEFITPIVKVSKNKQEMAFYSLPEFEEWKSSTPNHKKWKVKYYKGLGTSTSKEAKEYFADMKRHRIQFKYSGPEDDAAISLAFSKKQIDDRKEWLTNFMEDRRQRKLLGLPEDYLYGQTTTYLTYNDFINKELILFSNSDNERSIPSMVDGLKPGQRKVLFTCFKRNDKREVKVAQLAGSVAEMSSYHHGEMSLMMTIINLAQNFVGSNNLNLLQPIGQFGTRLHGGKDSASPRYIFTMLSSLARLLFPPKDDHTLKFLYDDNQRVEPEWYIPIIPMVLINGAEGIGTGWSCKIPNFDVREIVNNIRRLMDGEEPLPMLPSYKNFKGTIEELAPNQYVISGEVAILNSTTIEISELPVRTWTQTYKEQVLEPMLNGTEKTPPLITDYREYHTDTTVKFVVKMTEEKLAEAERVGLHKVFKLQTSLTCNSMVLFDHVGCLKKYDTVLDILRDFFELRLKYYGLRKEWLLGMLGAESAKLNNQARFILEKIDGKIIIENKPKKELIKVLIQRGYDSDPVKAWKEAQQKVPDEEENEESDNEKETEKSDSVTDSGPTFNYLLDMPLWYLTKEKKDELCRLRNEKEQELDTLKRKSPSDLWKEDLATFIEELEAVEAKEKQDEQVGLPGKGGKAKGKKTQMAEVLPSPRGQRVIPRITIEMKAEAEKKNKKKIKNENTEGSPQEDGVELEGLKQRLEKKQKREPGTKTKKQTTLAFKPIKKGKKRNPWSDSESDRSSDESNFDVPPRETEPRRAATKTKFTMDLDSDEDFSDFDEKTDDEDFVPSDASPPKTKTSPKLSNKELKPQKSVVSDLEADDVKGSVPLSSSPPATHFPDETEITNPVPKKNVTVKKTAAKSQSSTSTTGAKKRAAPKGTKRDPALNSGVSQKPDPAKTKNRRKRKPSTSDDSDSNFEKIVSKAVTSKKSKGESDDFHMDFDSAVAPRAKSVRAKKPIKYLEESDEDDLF
T1 sequence (Q02880 whole entry): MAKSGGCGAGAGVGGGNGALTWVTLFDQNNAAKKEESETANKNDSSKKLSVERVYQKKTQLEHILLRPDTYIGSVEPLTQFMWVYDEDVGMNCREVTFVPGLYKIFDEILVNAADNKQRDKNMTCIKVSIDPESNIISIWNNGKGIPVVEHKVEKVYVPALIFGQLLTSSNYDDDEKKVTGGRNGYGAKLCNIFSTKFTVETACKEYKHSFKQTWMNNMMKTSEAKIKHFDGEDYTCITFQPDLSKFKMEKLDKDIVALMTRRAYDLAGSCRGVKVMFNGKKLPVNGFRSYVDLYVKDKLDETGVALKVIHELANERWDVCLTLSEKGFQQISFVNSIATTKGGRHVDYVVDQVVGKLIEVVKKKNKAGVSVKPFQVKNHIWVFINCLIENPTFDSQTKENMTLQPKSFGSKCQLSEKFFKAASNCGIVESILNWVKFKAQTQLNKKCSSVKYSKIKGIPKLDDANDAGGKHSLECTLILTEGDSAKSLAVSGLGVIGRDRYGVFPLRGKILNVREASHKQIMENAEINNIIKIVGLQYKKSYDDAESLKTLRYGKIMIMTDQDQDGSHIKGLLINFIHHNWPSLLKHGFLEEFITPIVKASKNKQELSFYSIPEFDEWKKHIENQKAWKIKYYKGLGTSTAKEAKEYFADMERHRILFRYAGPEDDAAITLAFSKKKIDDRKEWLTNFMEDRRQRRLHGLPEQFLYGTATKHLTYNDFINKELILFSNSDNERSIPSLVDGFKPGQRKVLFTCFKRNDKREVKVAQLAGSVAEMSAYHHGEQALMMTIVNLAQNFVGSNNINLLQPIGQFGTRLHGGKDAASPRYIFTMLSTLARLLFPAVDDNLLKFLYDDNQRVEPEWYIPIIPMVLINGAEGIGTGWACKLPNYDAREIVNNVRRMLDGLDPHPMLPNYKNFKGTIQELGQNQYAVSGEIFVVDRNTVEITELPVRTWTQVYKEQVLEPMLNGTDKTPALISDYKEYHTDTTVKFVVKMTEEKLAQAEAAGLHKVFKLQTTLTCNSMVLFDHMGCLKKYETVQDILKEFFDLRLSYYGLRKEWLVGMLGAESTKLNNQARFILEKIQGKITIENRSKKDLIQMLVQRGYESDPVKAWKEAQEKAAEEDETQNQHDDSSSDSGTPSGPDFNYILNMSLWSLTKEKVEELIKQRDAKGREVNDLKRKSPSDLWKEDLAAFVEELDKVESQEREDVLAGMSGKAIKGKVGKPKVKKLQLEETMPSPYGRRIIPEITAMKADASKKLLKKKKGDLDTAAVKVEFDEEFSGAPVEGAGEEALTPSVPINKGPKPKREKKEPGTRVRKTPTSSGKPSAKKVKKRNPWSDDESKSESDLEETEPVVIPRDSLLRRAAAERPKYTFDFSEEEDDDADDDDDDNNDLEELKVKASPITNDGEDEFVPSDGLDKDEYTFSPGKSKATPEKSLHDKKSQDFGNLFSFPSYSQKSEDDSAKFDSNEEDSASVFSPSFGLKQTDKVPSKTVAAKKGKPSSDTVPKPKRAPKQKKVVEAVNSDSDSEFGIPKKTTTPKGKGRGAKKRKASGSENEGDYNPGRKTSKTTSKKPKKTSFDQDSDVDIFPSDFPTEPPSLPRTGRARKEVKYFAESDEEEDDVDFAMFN

Structure (SMILES) | IC50 (A549 [2]) | Caspase-3/7 activation, increase compared to control A549 (A549 [3]) | IC50 (U-87 MG) | IC50 (MCF-7 [6]) | IC50 (HEK293) | IC50 (U-2 OS) | Colony-forming ability A549 (A549 [10]) | Stabilisation of Topo IIα/DNA cleavage complex (linear pBR322 plasmid) (Topo IIα [12]) | IC50 (HCT-116 [13]) | other results
c1coc(-c2ccc3c(c2)[nH]c2cc(-c4ccco4)ccc23)c1 [Compound 27a, 2,7-Di(2-furyl)-9H-carbazole] | 0.26 ± 0.12 µM | 3.4 fold | 0.45 ± 0.15 µM | 0.79 ± 0.21 µM | 0.19 ± 0.07 µM | 0.37 ± 0.05 µM | reduced the colony number | do not stabilise the covalent cleavage complex | 0.22 ± 0.04 µM | Inhibition of Topo IIβ-mediated pBR322 relaxation (human Topo IIβ [1]; highest tested concentrations): moderately affected; Inhibition of Topo IIα-mediated pBR322 relaxation (Topo IIα [4]; highest tested concentrations): moderately affected; TUNEL-positive cells HCT-116 (HCT-116 [5]): most massive effect; Colony-forming ability HCT-116 (HCT-116 [7]): reduced the colony number; Inhibition of Topo IIβ-mediated kDNA decatenation (human Topo IIβ [8]; 100 µM): completely inhibited decatenation; Increase in fraction of apoptotic cells compared to control A549 (A549 [9]): eightfold increase; Inhibition of Topo IIα-mediated kDNA decatenation (Topo IIα [11]; [24]): either completely inhibited decatenation only at the highest concentration tested, or partially inhibited the decatenation of higher-order catenates; IC50 [14]: < 1 µM; Increase in fraction of apoptotic cells compared to control HCT-116 (HCT-116 [15]; Annexin V/7-AAD): eightfold increase; Necrosis activation HCT-116 (HCT-116 [15]): slightly activated necrosis
c1coc(-c2ccc3[nH]c4ccc(-c5ccco5)cc4c3c2)c1 [Compound 36a, 3,6-Di(2-furyl)-9H-carbazole] | 0.93 ± 0.15 µM | 5.7 fold | 2.19 ± 0.3 µM | 1.39 ± 0.29 µM | 1.65 ± 0.13 µM | 0.99 ± 0.18 µM | reduced the colony number | do not stabilise the covalent cleavage complex | 0.48 ± 0.06 µM | Inhibition of Topo IIβ-mediated pBR322 relaxation (human Topo IIβ [1]; 20–100 µM): did not impact Topo IIβ activity; Cell cycle effect HCT-116 (G0/G1 phase) (HCT-116 [16]): time-dependent increase in the number of cells in the G0/G1 phase; Isoform selectivity of relaxation inhibition (Topo IIα vs Topo IIβ) (Topo IIα [4]; from relaxation gels with both isoforms): selectively inhibits the relaxation activity of Topo IIα; Inhibition of Topo IIα-mediated pBR322 relaxation (Topo IIα [4]; 20–100 µM): fully inhibited DNA relaxation; Colony-forming ability HCT-116 (HCT-116 [7]): reduced the colony number; Inhibition of Topo IIβ-mediated kDNA decatenation (human Topo IIβ [8]; highest concentration tested): partially inhibiting decatenation only at the highest concentration tested; Inhibition of Topo IIα-mediated kDNA decatenation (Topo IIα [11]; 4–100 µM): effective and concentration-dependent inhibition; Effect on ETP-induced DNA cleavage (linear plasmid) (Topo IIα [12]; co-treatment with ETP, Topo IIα): reduced the level of linear plasmid
c1csc(-c2ccc3[nH]c4ccc(-c5cccs5)cc4c3c2)c1 [Compound 36b, 3,6-Di(2-thienyl)-9H-carbazole] | 0.6 ± 0.1 µM | 2.5 fold | 1.4 ± 0.24 µM | 0.83 ± 0.21 µM | 0.32 ± 0.11 µM | 0.71 ± 0.06 µM | lower inhibitory activity | do not stabilise the covalent cleavage complex | 0.27 ± 0.11 µM | Cells in G0/G1 phase MCF-7 (MCF-7 [17]): 59.85 ± 2.15%; Inhibition of Topo IIβ-mediated pBR322 relaxation (human Topo IIβ [1]; highest tested concentrations): moderately affected; Decrease in BrdU-positive cells A549 (A549 [18]): approximately 4 fold; Decrease in BrdU-positive cells HCT-116 (HCT-116 [19]): ~3.5 fold; Inhibition of Topo IIα-mediated pBR322 relaxation (Topo IIα [4]; highest tested concentrations): moderately affected; Inhibition of Topo IIα-mediated kDNA decatenation (Topo IIα [11]; [24]): either completely inhibited decatenation only at the highest concentration tested, or partially inhibited the decatenation of higher-order catenates; Necrosis activation HCT-116 (HCT-116 [15]): slightly activated necrosis
COc1cc([C@@H]2c3cc4c(cc3[C@@H](O[C@@H]3O[C@@H]5CO[C@@H](C)O[C@H]5[C@H](O)[C@H]3O)[C@H]3COC(=O)[C@H]23)OCO4)cc(OC)c1O [Etoposide, etoposide, reference compound] | 0.54 ± 0.21 µM | – | 11.9 ± 1.31 µM | 0.83 ± 0.15 µM | – | 0.61 ± 0.04 µM | – | – | 0.39 ± 0.01 µM | –
N#CC(C#N)=NNc1ccc(OC(F)(F)F)cc1 [FCCP, carbonyl cyanide 4-(trifluoromethoxy)phenylhydrazone] | – | – | – | – | – | – | – | – | – | Increase in JC-1 monomers vs control A549 (A549 [20]): 11 fold; Increase in JC-1 monomers vs control HCT-116 (HCT-116 [21]): 6.3 fold
C[C@@H](CN1CC(=O)NC(=O)C1)N1CC(=O)NC(=O)C1 [ICRF-187, reference compound] | – | – | – | – | – | – | – | – | – | Inhibition of Topo IIβ-mediated pBR322 relaxation (human Topo IIβ [1]; reference at 100 µM): relatively lower inhibitory effects; Inhibition of Topo IIα-mediated pBR322 relaxation (Topo IIα [4]; reference at 100 µM): completely inhibited relaxation activity; Inhibition of Topo IIβ-mediated kDNA decatenation (human Topo IIβ [8]; 100 µM): more significant effect than ETP
O=C1NC(=S)NC(=O)C1C(=O)Nc1ccccc1 [merbarone] | – | – | – | – | – | – | – | – | – | IC50 (A549 [22]): 40 ± 2.7 µM; IC50 (MCF-7 [23]): 83.9 ± 3 µM
